Assay results taken from ChEMBL document CHEMBL4382252, “1,4-Benzodioxane Lignans: An Efficient, Asymmetric Synthesis of Flavonolignans and Study of Neolignan Cytotoxicity and Antiviral Profiles” (J Nat Prod, 2018).

Tests used:
[1] = (§1) Cytotoxicity against human Huh7.5.1 cells after 72 hrs by ATPlite assay; format: cell-based; details: Huh7.5.1 cells
In short: (§2)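 Compounds in DMSO added to cells at a range of concentrations. ATP measured by ATPlite after 72 h. DMSO held at 0.5% final in all wells, including controls. Triplicate per concentration. CC50 obtained by log-transforming doses and fitting a variable-slope four-parameter regression.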

Hepatitis C virus = experiment: Antiviral activity against HCV JFH-1 infected in human Huh7.5.1 cells assessed as reduction in NS3/NS5A expression by Western blot analysis; format: functional, organism-based, Hepacivirus hominis
In short: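 Huh7.5.1 human hepatoma cells infected with HCV (JFH-1) at MOI 0.05 for 5 h; inoculum then replaced with fresh medium containing compound, three concentrations each. DMSO solvent control ≤0.5% final. Lysates run on SDS-PAGE and Western blotted for NS3 and NS5A, reprobed for actin as loading control. IC50 estimated from pixel intensity of viral protein bands.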

[2] = Selectivity index, ratio of CC50 for human Huh7.5.1 cells to IC50 for HCV JFH1 infected in human Huh7.5.1 cells; format: toxicity, cell-based; details: for selectivity ratio: Huh7.5.1 cells, HCV JFH1-infected Huh7.5.1 cells, read-out: Ratio CC50/IC50
Huh7.5.1 = experiment: as §1; format: cell-based; details: huh7.5.1, 72 h; in short: as §2
[3] = Hepatitis C virus, JFH-1, Huh-7.5.1

Compound	IC50 (Hepatitis C virus; [3])	IC50 (Hepatitis C virus)	CC50 at 72 h [1]	selectivity ratio [2]	CC50 (Huh7.5.1)	Ratio CC50/IC50 [2]
COc1cc([C@H]2Oc3cc(/C=C/CO)cc(OC)c3O[C@@H]2C)cc(OC)c1OC	50 µM	–	129 µM	2.57	–	–
COc1cc([C@H]2Oc3cccc(OC)c3O[C@@H]2C)cc(OC)c1OC	40 µM	–	50.2 µM	1.25	–	–
C=CCc1cc(OC)c2c(c1)O[C@H](c1cc(OC)c(OC)c(OC)c1)[C@@H](C)O2	30 µM	–	36.2 µM	1.21	–	–
C=CCc1cc(OC)c2c(c1)O[C@H](c1ccc3c(c1)OCO3)[C@@H](C)O2	20 µM	–	> 125 µM	> 6.25	–	–
COc1cc([C@H]2Oc3cc(/C=C/C=O)cc(OC)c3O[C@@H]2C)cc(OC)c1OC	25 µM	–	47.6 µM	1.91	–	–

Further lines, with some results ahead:

IC50 (Hepatitis C virus; [3])	IC50 (Hepatitis C virus)	Compound	CC50 at 72 h [1]	selectivity ratio [2]	CC50 (Huh7.5.1)	Ratio CC50/IC50 [2]
200 µM	–	COc1cc([C@H]2Oc3cc(/C=C/CO)cc(OC)c3O[C@@H]2CO)cc(OC)c1O	464 µM	2.32	–	–
60 µM	–	COc1cc(C2Oc3cc([C@H]4Oc5cc(O)cc(O)c5C(=O)[C@@H]4O)ccc3OC2CO)ccc1O (stereo not given in full) [SILIBININ]	80 µM	1.33	–	–
50 µM	–	COc1cc([C@H]2Oc3cc([C@H]4Oc5cc(O)cc(O)c5C(=O)[C@@H]4O)ccc3O[C@@H]2CO)ccc1O [SILYBIN A]	80 µM	1.6	–	–
50 µM	–	COc1cc([C@@H]2Oc3cc([C@H]4Oc5cc(O)cc(O)c5C(=O)[C@@H]4O)ccc3O[C@H]2CO)ccc1O [SILYBIN B]	68.7 µM	1.37	–	–
–	80 µM	SILYMARIN	–	–	100 µM	1.25
